Screening results from PubChem BioAssay.
Most compounds without a hit are left out; they make up all but 1.8% or so of the library.
MT1-MMP act inh: blockers of MT1-MMP proenzyme processing, primary screen, HT1080 RFP-PRO-GFP cells, GFP/RFP fluorescence. Matrix metalloproteinase-14 (Homo sapiens), P50281. GFP/RFP ratio fluorescence, overnight; percent of plate control window, DMSO zero. GFP/RFP ratio change, % at 20 µM. 360,000 compounds, 0.061% hits;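 active = GFP/RFP ratio change of at least 30% with cell ATP level not reduced by more than half and red fluorescence within 50% of control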
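Compound: 20 µM single dose, 1% DMSO / System: HT1080 RFP-PRO-GFP cells / Controls: DMSO and RFP-L50D-GFP cell wells / Read-out basis: GFP/RFP fluorescence ratio / Schedule: overnight compound exposure at 37 °C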
TbMetRS inhib: T. brucei MetRS inhibitors, primary screen, biochemical, luminescence. methionyl-tRNA synthetase (Trypanosoma brucei brucei). purified T. brucei MetRS, ATP depletion, Kinase-Glo luminescence. inhibition, % at 11.9 µM. 360,000 compounds, 0.4% hits. AID 624268, 2012;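 active = inhibition above a per-plate cutoff of the control wells' mean inhibition plus 3 SD, cut at about 5.5% in these data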;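 also: 0% = DMSO wells median and 100% = median of wells with control inhibitor compound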
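Material: T. brucei methionyl-tRNA synthetase, purified; reagent: substrates ATP, L-methionine and bulk Escherichia coli tRNA; dosing: 11.9 µM single point; timing: 15 min plus 2 h at 25 °C; detection: luminescence of leftover ATP; evaluation: % inhibition; control set: DMSO-only wells as low control; replicates: singlicate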
iPSC survival up: enhancers of single-cell hiPSC survival, primary screen, ATPlite luminescence; 100% = ROCK inhibitor wells, 0% = DMSO; survival enhancement, % at 20 µM; 360,000 compounds, 0.044% hits; AID 602274, 2012; in the data active = survival enhancement above about 18%;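 also: cells exposed to compounds for 16 hours before the ATP read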
SKN-1 block: suppressors of acrylamide-induced Pgst-4::GFP reporter in worms, primary screen, SKN-1 inhibitor project, whole organism, uHTS, GFP/RFP fluorescence ratio, strain VP596 | C. elegans VP596 Pgst-4::GFP/RFP ratio, 24 h | inhibition, % at 21.8 µM | 360,000 compounds, 0.49% hits | AID 624304, 2012;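 active = interference check ratio from 0.5 to 1.5 plus GFP to RFP signal ratio inhibition reaching or exceeding a fixed threshold, cut at about 30% in these data, passing the limit was not always enough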
PREPL inh: PREPL enzyme inhibitors, primary screen, biochemical, fluorescence polarization; Prolyl endopeptidase-like (Homo sapiens), Q4J6C6; recombinant PREPL, fluorescence polarization activity-based probe; inhibition, % at 5.96 µM; 320,000 compounds, 0.68% hits; AID 2751, 2010;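 also: 0% = enzyme with DMSO and 100% = wells lacking enzyme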
eLon inh: inhibitors of E. coli Lon protease, primary screen, biochemical, fluorescence polarization | 360,000 compounds, 0.42% hits | purified E. coli Lon protease | AID 602123, 2011 | P0A9M0 | inhibition, % at 7.94 µM; in the data active = inhibition above about 13%, passing the limit was not always enough;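 also: 0% = enzyme with probe and DMSO and 100% = no enzyme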
Target sequence (P0A9M0 whole entry, looked up): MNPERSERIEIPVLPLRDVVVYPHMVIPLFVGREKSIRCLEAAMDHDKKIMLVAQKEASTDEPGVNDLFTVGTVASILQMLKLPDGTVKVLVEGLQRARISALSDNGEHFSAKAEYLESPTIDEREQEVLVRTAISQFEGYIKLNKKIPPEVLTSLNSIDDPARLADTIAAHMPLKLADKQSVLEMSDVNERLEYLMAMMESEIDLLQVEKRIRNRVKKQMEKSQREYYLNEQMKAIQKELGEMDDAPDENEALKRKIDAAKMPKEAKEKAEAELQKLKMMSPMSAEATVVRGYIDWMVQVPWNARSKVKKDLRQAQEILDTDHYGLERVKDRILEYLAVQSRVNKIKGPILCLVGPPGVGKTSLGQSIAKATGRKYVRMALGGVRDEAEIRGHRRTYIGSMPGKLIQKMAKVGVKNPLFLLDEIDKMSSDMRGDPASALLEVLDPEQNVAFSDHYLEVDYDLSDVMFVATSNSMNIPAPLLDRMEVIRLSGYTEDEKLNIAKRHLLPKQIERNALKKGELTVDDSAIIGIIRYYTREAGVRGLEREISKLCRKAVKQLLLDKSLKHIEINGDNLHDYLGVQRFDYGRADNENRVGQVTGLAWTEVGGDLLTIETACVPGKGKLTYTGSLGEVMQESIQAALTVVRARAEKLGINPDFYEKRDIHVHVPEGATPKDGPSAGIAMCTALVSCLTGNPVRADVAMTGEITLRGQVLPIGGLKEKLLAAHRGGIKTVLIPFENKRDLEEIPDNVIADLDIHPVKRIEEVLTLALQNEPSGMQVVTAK
PREPL confirm: human PREPL enzyme inhibitors, confirmation, biochemical, fluorescence polarization; shares compounds with PREPL inh; recombinant PREPL, fluorescence polarization activity probe; inhibition, % at 5.96 µM; 2,000 compounds, 67% hits; AID 2803, 2010;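 also: 0% = protein with DMSO and 100% = wells lacking protein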
eLon confirm: E. coli Lon protease inhibitor retest, confirmation, biochemical, fluorescence polarization; shares compounds with eLon inh; purified E. coli Lon; inhibition, % at 7.94 µM; 1,400 compounds, 31% hits; in the data active = inhibition above about 16%;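 also: 0% = enzyme with probe and DMSO and 100% = no enzyme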
An asterisk follows results filed as active; nt = no result shown; + = active, no number. Rule as the data show it, unless noted: active = inhibition above about 43%; inactive = the rest.

SMILES	MT1-MMP act inh	TbMetRS inhib	iPSC survival up	SKN-1 block	PREPL inh	eLon inh	PREPL confirm	others
CCC(=NCCc1c[nH]c2ccccc12)c1c(O)n(C)c(=O)n(C)c1=O	-0.6	0.5	-2.5	2.6	14.0	-6.9	nt
CCOc1cc(/C=C2/C(=O)NC(=O)N(c3ccc(CC)cc3)C2=O)ccc1OC(=O)c1cccs1	-10.4	-0.8	-0.8	0.5	48.1*	-4.9	51.6*
O=c1[nH]c(=S)[nH]c(O)c1/C=N/N1CCOCC1	2.2	-0.5	0.0	10.5	-3.5	4.7	nt
CC12CC(=O)C3C(CCC4CC(=O)C=CC43C)C1CCC2=O (stereo not given)	0.6	0.6	1.9	20.7	nt	-7.8	nt
Cc1nc2cc([N+](=O)[O-])ccc2c(=O)n1-c1ccccc1[N+](=O)[O-]	5.3	-0.5	5.4	0.5	4.9	15.0*	nt	eLon confirm=-6.0
O=[N+]([O-])c1ccc(-[n+]2c(-c3ccccc3)cc(-c3ccccc3)cc2-c2ccccc2)cc1	5.4	1.0	0.3	-3.8	43.4*	5.9	39.3
COC1C(C)OC(OC2CC(C)(O)Cc3cc4c(c(O)c32)C(=O)c2c(O)cc3c(c2C4=O)OC2OC3(C)C(O)C(N(C)C)C2O)C(OC)C1(C)OC (stereo not given)	-32.2	-0.2	-1.3	57.8	nt	+	nt	eLon confirm=104.3*
O=P1(c2ccccc2)Nc2ccccc2N1c1ccccc1 (stereo not given)	6.2	-0.2	-2.0	12.5	nt	-16.1	nt
COC(=O)C1=C(c2cccc(OCc3ccccc3)c2)C[C@@H]2CC[C@H]1N2C(=O)NCCCOC(C)C	0.2	-0.4	0.3	2.2	45.9*	5.9	33.5
O=[N+]([O-])c1ccccc1-c1cc(-c2ccccc2)cc(-c2ccccc2)[n+]1Cc1ccccc1Cl	nt	nt	nt	nt	51.0*	nt	49.3*
COc1ccc2c3c([nH]c2c1)C(C)=NCC3	-18.0	-0.8	-3.2	10.9	71.3*	-91.8	33.0
CC(C)Cc1[nH]c(=O)c(C#N)c2c1CCC2	3.0	-1.4	4.4	-12.9	75.0*	-11.1	66.4*
Nc1c2c(nc3ccccc13)CCN(Cc1ccccc1)C2	-10.3	1.0	-0.4	-16.6	19.2	197.8*	nt	eLon confirm=1.8
ClC(Cl)=C(c1ccc(Cl)cc1)c1ccc(Cl)cc1	0.6	-0.2	2.6	4.2	1.5	-4.0	nt
CC(=NCCN1CCOCC1)c1c(O)n(Cc2ccccc2)c(=O)[nH]c1=O	-7.2	-1.3	-1.0	8.3	4.5	-18.1	nt
Cc1nc2cc([N+](=O)[O-])ccc2c(=O)n1-c1ccc(Br)cc1	3.1	0.1	0.0	13.2	9.1	-3.6	nt
COc1ccc2cc(C(=O)C3CCCN(C4CCOCC4)C3)ccc2c1 (stereo not given)	2.9	0.0	-0.2	8.4	-6.8	102.7*	nt	eLon confirm=-0.9
CC1=NCCc2c1[nH]c1cc(O)ccc21	-50.3	-1.0	-2.0	-15.4	51.0*	+	10.2	eLon confirm=+
COc1cc(/C=C2/C(=O)NC(=O)N(c3ccccc3)C2=O)ccc1O	4.8	-0.9	2.4	2.7	6.0	-6.0	nt
C1=C(c2c[nH]c3ccccc23)CCN(Cc2ccccc2)C1	-10.0	0.3	-3.0	2.8	18.1	1.5	nt
CCOC(=O)C1CCCN(c2ccc([N+](=O)[O-])c3nonc23)C1 (stereo not given)	-37.2	-0.4	0.1	76.7	nt	192.8*	nt	eLon confirm=186.4*
O=c1[nH]c(O)c(C=NCCc2ccccc2)c(=O)[nH]1	4.5	-0.8	-0.5	8.7	-3.5	-7.0	nt
O=S(=O)(c1ccc(Cl)cc1)N1Cc2cc(Br)ccc2-n2nncc2C1	1.2	-0.7	1.3	10.6	nt	-1.6	nt
Cc1cccc(C)c1-n1nnnc1C(c1cccs1)N1CCC2(CC1)C(=O)NCN2c1ccccc1 (stereo not given)	-4.8	0.1	-0.1	0.9	nt	-10.8	nt
O=[N+]([O-])c1ccc2nc(N3CCNCC3)ccc2c1	nt	nt	nt	nt	18.6	nt	nt
SMILES	MT1-MMP act inh	TbMetRS inhib	iPSC survival up	SKN-1 block	PREPL inh	eLon inh	PREPL confirm	others
CN1CCN(Cc2ccc(N)cc2)CC1	-0.4	-0.9	0.5	-14.9	2.6	-3.5	nt
CC1=C[C@@H]2c3cccc4[nH]cc(c34)C[C@H]2N(C)C1	-40.7	-0.2	1.5	7.3	57.8*	116.1*	43.8*	eLon confirm=66.5*
CCOC(=O)c1c(NC(=O)c2c(N)n(CCCOC)c3nc4ccccc4nc23)sc2c1CCCC2	-5.6	-0.5	-0.1	7.8	3.0	-11.9	nt
CCCCn1nnnc1C(CCSC)N1CCC(n2c(=O)[nH]c3ccccc32)CC1 (stereo not given)	-4.3	-0.8	-3.4	6.5	nt	-10.9	nt
Cc1ccc(N=Cc2c(O)n(C)c(=O)n(C)c2=O)cc1	-0.3	1.7	0.2	16.9	-17.0	46.0*	nt	eLon confirm=-11.6
CCC(=NCCc1c[nH]c2ccccc12)c1c(O)n(-c2ccc(C)cc2)c(=O)[nH]c1=O	-1.9	-1.5	3.2	4.5	44.4*	3.5	46.1*
COc1cc(C(O)CNC(C)C)cc(F)c1OC (stereo not given)	nt	-0.6	-1.7	6.9	-3.2	23.3*	nt	eLon confirm=6.9
CN(C)c1ccc(NC(=O)CN2C(=O)CN=C(c3ccccc3)c3cc(Cl)ccc32)cc1	6.0	0.4	-1.6	-3.4	35.5	-0.2	nt
CC(=NCCc1c[nH]c2ccccc12)c1c(O)n(Cc2ccccc2)c(=O)[nH]c1=O	0.5	0.8	0.5	15.1	43.3*	-5.2	41.6
CCCCCn1c(=O)c(C(=O)NCCc2ccccc2)c(O)c2ccccc21	-7.0	0.9	-0.7	12.5	-4.0	-9.6	nt
Clc1ccc(C[n+]2c(-c3ccccc3)cc(-c3ccccc3)cc2-c2ccccc2)cc1	3.1	-0.2	-4.4	-2.3	71.0*	4.5	62.9*
CC(C)NP(=O)(NC(C)C)OP(=O)(NC(C)C)NC(C)C	-1.5	-0.8	-0.5	-9.6	2.2	-4.6	nt
Cc1ccsc1C(=O)C1CCCN(Cc2ccc(-n3cccn3)cc2)C1 (stereo not given)	4.4	-0.2	-0.5	1.3	-22.9	-8.4	nt
CC=C(CC)C1(CC)C(=O)NC(=S)NC1=O	2.7	-0.5	-1.0	-2.6	nt	4.0	nt
S=C(NCCc1ccccc1)N1Cc2ccc(Br)cc2-n2nncc2C1	nt	-0.8	-0.6	7.8	nt	-3.4	nt
